This is an account of results in ChEMBL document CHEMBL1144550, “Molecular probes of DNA bulges: functional assay and spectroscopic analysis” (Bioorg Med Chem, 2007).

Assay [1] in a line: Effect on DNA binding assessed as binding to HT3CGTC synthetic oligo sequence code by measuring fluorescence quenching due to GC base pairs next to bulge in bulge binding assay. Also on record: species or system Homo sapiens. The gist of the method: (§1)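 Dissociation constants for a panel of 17 synthetic bulged oligos, taken from changes in drug fluorescence in emission spectra (excitation 360 nm, emission 480 nm) at 5 °C. Binding appears either as quenching or as stimulation of drug fluorescence. Values are given with standard deviations.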

The nature of assay [2]: Effect on DNA binding assessed as binding to HT3CGTA synthetic oligo sequence code by measuring fluorescence stimulation due to AT base pairs next to bulge in bulge binding assay. Also noted: species or system Homo sapiens. The gist of the method: as §1
The nature of assay [3]: Effect on DNA binding assessed as binding to HT3AGCTT synthetic oligo sequence code by measuring fluorescence stimulation due to AT base pairs next to bulge in bulge binding assay. Also on record: species or system Homo sapiens. The gist of the method:
as §1

Assay [4] is described as follows: Effect on DNA binding assessed as binding to HT3AGTT synthetic oligo sequence code by measuring fluorescence stimulation due to AT base pairs next to bulge in bulge binding assay. Also on record: species or system Homo sapiens. The gist of the method: as §1
Assay [5] can be described thus: Effect on DNA binding assessed as binding to HT3TGTA synthetic oligo sequence code by measuring fluorescence stimulation due to AT base pairs next to bulge in bulge binding assay. Also noted: species or system Homo sapiens. The gist of the method: as §1
The species named for assay [6] is Homo sapiens. Nature of the assay: Effect on slipped DNA synthesis assessed as enhanced synthesis at 40 uM relative to control.
Assay [7] in a line: Effect on DNA binding assessed as binding to HT3GGTC synthetic oligo sequence code by measuring fluorescence quenching due to GC base pairs next to bulge in bulge binding assay. Also on record: species or system Homo sapiens. The gist of the method: as §1
Assay [8] can be described thus: Effect on DNA binding assessed as binding to HT3GTTG synthetic oligo sequence code by measuring fluorescence quenching due to GC base pairs next to bulge in bulge binding assay. Also noted: species or system Homo sapiens. The gist of the method: as §1
A short description of assay [9]: Effect on DNA binding assessed as binding to HT3AGTC synthetic oligo sequence code by measuring fluorescence quenching due to GC base pairs next to bulge in bulge binding assay. Also on record: species or system Homo sapiens. The gist of the method:
as §1

Assay [10] can be described thus: Effect on DNA binding assessed as binding to HT3AGT synthetic oligo sequence code by measuring fluorescence stimulation due to AT base pairs next to bulge in bulge binding assay. Also noted: species or system Homo sapiens. The gist of the method: as §1
The species named for assay [11] is Homo sapiens. The experiment in a line: Effect on DNA binding assessed as binding to DA12:DAc12 synthetic oligo sequence code by measuring fluorescence quenching due to GC base pairs next to bulge in bulge binding assay. The gist of the method: as §1
Assay [12] can be described thus: Effect on DNA binding assessed as binding to HT3GGTA synthetic oligo sequence code by measuring fluorescence quenching due to GC base pairs next to bulge in bulge binding assay. Also noted: species or system Homo sapiens. The gist of the method: as §1
The nature of assay [13]: Effect on DNA binding assessed as binding to HT4AGTT synthetic oligo sequence code by measuring fluorescence stimulation due to AT base pairs next to bulge in bulge binding assay. Also on record: species or system Homo sapiens. The gist of the method: as §1
The nature of assay [14]: Effect on DNA binding assessed as binding to HT3AGTA synthetic oligo sequence code by measuring fluorescence stimulation due to AT base pairs next to bulge in bulge binding assay. Also noted: species or system Homo sapiens. The gist of the method: as §1
In assay [15] the target is DNA polymerase I Klenow fragment (Escherichia coli) (UniProt P00582). Nature of the assay: Induction of slipped DNA synthesis assessed as incorporation of [32P]TMP at 40 uM.
Assay [16] in a line: Effect on DNA binding assessed as binding to HT3GATC synthetic oligo sequence code by measuring fluorescence quenching due to GC base pairs next to bulge in bulge binding assay. Also noted: species or system Homo sapiens. The gist of the method: as §1
Assay [17] is described as follows: Effect on DNA binding assessed as binding to HT3GGTT synthetic oligo sequence code by measuring fluorescence quenching due to GC base pairs next to bulge in bulge binding assay. Also on record: species or system Homo sapiens. The gist of the method:
as §1

Assay [18] is described as follows: Effect on DNA binding assessed as binding to DA12:BA14 synthetic oligo sequence code by measuring fluorescence stimulation due to AT base pairs next to bulge in bulge binding assay. Also noted: species or system Homo sapiens. The gist of the method: as §1
Assay [19] can be described thus: Effect on DNA binding assessed as binding to HT3AT synthetic oligo sequence code by measuring fluorescence stimulation due to AT base pairs next to bulge in bulge binding assay. Also noted: species or system Homo sapiens. The gist of the method:
as §1

Assay [20] in a line: Effect on DNA binding assessed as binding to HT3GGTA synthetic oligo sequence code by measuring fluorescence stimulation due to AT base pairs next to bulge in bulge binding assay. Also noted: species or system Homo sapiens. The gist of the method:
as §1

Assay [21] can be described thus: Effect on DNA binding assessed as binding to HT3AGTC synthetic oligo sequence code by measuring fluorescence stimulation due to AT base pairs next to bulge in bulge binding assay. Also noted: species or system Homo sapiens. The gist of the method: as §1

SMILES strings stand for the structures. Active and inactive are the calls of the source. No cut-off for these calls is given here.

A word on the Kd: it is the equilibrium constant for the complex coming apart. `CN[C@H]1[C@@H](O[C@H]2c3cc4ccccc4cc3[C@H]3[C@@H]2CC[C@]32C(=O)C=Cc3ccc(OC)cc32)O[C@H](C)[C@H](O)[C@@H]1O`: the Kd in [1] is 0.15 µM; in assay [2] it was 0.11 µM; in assay [3] it was 2.1 µM; in [4] it was 0.08 µM; in assay [5] it was 1.13 µM; in assay [7] it was 0.1 µM. The Kd in assay [8] was found to be 0.16 µM; in assay [9], 0.29 µM; in [10] it was 8.4 µM; in assay [12] it was 0.29 µM; in assay [13] it was 0.11 µM; in assay [14] it was 0.22 µM. The dissociation constant (Kd) was determined as 0.24 µM in assay [16], 0.14 µM in assay [17], 0.6 µM in assay [18] and 10 µM in assay [19]. Besides, the Activity in the assay filed under Homo sapiens [6] was 31.8; in [15], 75000 cpm. Also, the result in the assay listed under Homo sapiens [11] was inactive.
For `CN[C@H]1[C@@H](O[C@@H]2c3cc4ccccc4cc3[C@@H]3[C@H]2CC[C@@]32C(=O)C=Cc3ccc(OC)cc32)O[C@H](C)[C@H](O)[C@@H]1O`, the dissociation constant (Kd) in [1] turned out to be 0.17 µM; in [2], 0.16 µM; in assay [3], 1.7 µM; in assay [4] it was 0.13 µM; in assay [20], 1.96 µM; in assay [5] it was 0.55 µM. In addition, the Kd in assay [21] worked out at 0.26 µM; in assay [7], 0.16 µM; in assay [8], 0.3 µM; in [10] it was 4.1 µM; in [13], 0.24 µM; in [14], 1.4 µM. Besides, the dissociation constant Kd in assay [16] is 0.15 µM; in assay [17], 0.11 µM; in assay [18] it was 0.8 µM; in assay [19] it was 13 µM. Also, the Activity in the assay filed under Homo sapiens [6] amounted to 15.7; in assay [15], 37000 cpm. Moreover, the outcome in the assay filed under Homo sapiens [11] was inactive.
